MrgX1 antag = blocks BAM8-22 activation of human MrgX1 receptor | B-score at 10 µM | 310,000 tested, 1.3% active | AID 588676 | MRGX1-HEK293 calcium flux, Fluo-4, BAM8-22 antagonism; active compounds read low;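 active means calcium-response B-score plate-corrected more than 3 library SD below zero, starting fluorescence within 5 deviations, no agonist response on first addition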;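 further: peak minus trough fluorescence over baseline after final BAM8-22 challenge near maximal dose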
Target sequence (Q96LB2 whole entry, looked up): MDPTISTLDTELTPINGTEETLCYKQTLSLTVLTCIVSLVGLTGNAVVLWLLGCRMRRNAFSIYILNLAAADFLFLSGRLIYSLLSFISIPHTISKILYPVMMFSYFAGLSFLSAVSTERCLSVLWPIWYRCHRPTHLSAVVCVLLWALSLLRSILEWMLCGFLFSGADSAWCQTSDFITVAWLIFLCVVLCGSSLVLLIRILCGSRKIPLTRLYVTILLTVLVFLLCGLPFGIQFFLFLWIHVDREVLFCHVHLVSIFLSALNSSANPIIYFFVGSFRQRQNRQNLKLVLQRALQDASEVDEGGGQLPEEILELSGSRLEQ
MrgX1 allo act = allosterically activates human MrgX1 receptor signaling | MrgX1-HEK293, Fluo-4 calcium flux, FDSS; active compounds read high | AID 588675 | 310,000 tested, 0.63% active | B-score at 10 µM;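 active means plate-corrected calcium response at least 3 library SD above typical, normal starting fluorescence, not activating the receptor alone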;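 further: compound read alongside a low EC10 to EC30 dose of BAM8-22 agonist; peak minus trough fluorescence over baseline measured at the second addition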
MrgX1 ag = activates human MrgX1 receptor signaling. Q96LB2. B-score at 10 µM. AID 588627. MrgX1-HEK293 cells, Fluo-4 calcium fluorescence, agonist mode; active compounds read high. 310,000 tested, 0.44% active;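 active means calcium response B-score plate-corrected fluorescence ratio at least 3 library SD, with starting fluorescence B-score inside 5 SD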
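Material – MrgX1-expressing HEK293 cells · Input – 15,000 cells seeded per well · Dosing – compound as first of three additions · Times – overnight seeding, then 1 h dark dye loading · Measured by – kinetic Fluo-4 NW fluorescence of intracellular calcium · Read-out – B-scored fluorescence response ratio · Benchmarks – positive and negative control wells on each plate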
RGS4 pot = potentiators or activators of RGS4 | HEK293 M3R/inducible RGS4, carbachol calcium flux Fluo4; active compounds read low | B-score at 10 µM | 310,000 tested, 0.92% active;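 active means B-score of the integrated calcium signal more than 4 SD below the library mean, with starting fluorescence not abnormally high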;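 further: negative B-score means reduced calcium response which marks RGS4 activation or potentiation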
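System: HEK293 FlpIn-TREx cells, stable M3R, doxycycline-inducible RGS4. Timing: overnight RGS4 induction, 30 min dye load 37 °C, 20 min compound RT. Also added: carbachol, ECmax concentration. Measured by: Fluo4 fluorescence kinetic imaging of calcium. Evaluation: integrated calcium ratio converted to B score.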
RGS4 inh = human RGS4 inhibition; P49798; HEK293 M3R/RGS4 inducible, Fluo-4 calcium flux; active compounds read high; triggered by carbachol at its EC20; B-score at 10 µM; 310,000 tested, 0.45% active;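 active means B-score, a plate-corrected calcium signal, over three deviations above library mean, with baseline fluorescence within five deviations of library mean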;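 further: RGS4 expression induced by doxycycline in cells with stable M3 receptor; B-score is computed from the integrated fluorescence ratio over baseline after carbachol; higher B-score means a larger calcium signal and so more RGS4 inhibition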
Target sequence (P49798 whole entry, looked up): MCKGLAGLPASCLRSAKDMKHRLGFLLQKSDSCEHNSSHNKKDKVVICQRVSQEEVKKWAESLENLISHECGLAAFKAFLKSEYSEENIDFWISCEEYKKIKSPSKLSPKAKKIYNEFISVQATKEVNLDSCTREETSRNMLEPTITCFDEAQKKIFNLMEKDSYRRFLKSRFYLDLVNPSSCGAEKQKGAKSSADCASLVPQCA
MrgX1 antag conf = reconfirmed antagonist of human MrgX1 receptor signaling; AID 602420; shares compounds with MrgX1 antag; MrgX1-HEK293, BAM8-22 calcium flux, Fluo-4; active compounds read low; remaining BAM8-22 calcium response % of control (active compounds read low), % at 10 µM; 2,300 tested, 19% active;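 active means remaining agonist calcium response no higher than 100% minus 3 SD of agonist-only control wells, with starting fluorescence near control levels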;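 further: agonist BAM8-22 given at a near maximal EC90 to ECmax level; peak minus minimum fluorescence divided by baseline after agonist addition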
HEK293 Ca flux = activity in parental HEK293 cells lacking MrgX1; Fluo-4 calcium fluorescence, FDSS; shares compounds with MrgX1 antag; fluorescence ratio F(max-min)/F0 at 10 µM; 4,000 tested, 2% active; AID 624111;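 active means duplicate-averaged calcium fluorescence ratio at least three times the standard deviation of buffer wells, a nonspecific response in parental cells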
HEK293 Ca counter = counter-screen for MrgX1 allosteric activators: effect in parental HEK293 cells. shares compounds with MrgX1 antag. 4,000 tested, 0.4% active. parental HEK293 calcium flux, Fluo-4 fluorescence ratio; active compounds read high. fluorescence ratio F(max-min)/F0 at 10 µM;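 active means calcium fluorescence ratio, averaged over duplicates, at least 3 SD of the buffer-well ratio, meaning a nonspecific response in receptor-free cells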;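 further: untransfected parental HEK293 lacking MrgX1 used as counterscreen for MrgX1 allosteric activators; fluorescence change taken during the second addition on a kinetic imager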
HEK293 Ca cntr2 = activity in parental HEK293 cells lacking MrgX1 receptor | Fluo-4 calcium fluorescence (FDSS); active compounds read high | AID 624115 | shares compounds with MrgX1 antag | fluorescence ratio F(max-min)/F0 at 10 µM | 4,000 tested, 8.7% active;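 active means calcium fluorescence ratio at least three times the spread of buffer wells, meaning a non-specific response in parental cells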
* = called active by the depositor; i = inactive; x = no result shown. Sampled rows, rich in hits. Any-hit rate of the full collection: about 3.5%.

SMILES	MrgX1 antag	MrgX1 allo act	MrgX1 ag	RGS4 pot	RGS4 inh	MrgX1 antag conf	HEK293 Ca flux	HEK293 Ca counter	HEK293 Ca cntr2
CC(C)(C)C(=O)COC(=O)c1c2c(nc3ccccc13)CCC2	i	i	i	i	i	x	x	x	x
Cc1ccc(NC(=O)C2(c3cccs3)CCOCC2)cc1C	-4.8*	i	i	i	i	i	i	i	i
CC(NC(=S)NC1CCCCC1)c1ccc(C(C)(C)C)cc1 (stereo not given)	-6.8*	i	i	i	i	51%*	i	i	i
CCCCCCCCCCOC(=O)Cn1c(COc2ccc(Cl)cc2)[n+](C)c2ccccc21	-10*	i	i	i	i	i	i	i	i
CCOC(=O)c1cc2occc2n1CCCN1C(=O)c2ccccc2C1=O	-6.1*	i	i	i	i	i	i	i	i
CCCN(C(=O)COC(=O)c1[nH]c(C)c(C(=O)OC)c1C)c1c(N)n(Cc2ccccc2)c(=O)[nH]c1=O	i	i	i	i	i	x	x	x	x
CCn1c(CCC(=O)O)nc2cc(S(=O)(=O)N(C)C)ccc21	i	i	i	i	i	x	x	x	x
Cn1cnnc1SCC(=O)NCc1cccc(C(F)(F)F)c1	-6.5*	i	i	i	i	i	i	i	i
CCN(CC)S(=O)(=O)c1ccc(NC2c3ncccc3C(=O)N2Cc2ccccc2)cc1 (stereo not given)	-9.3*	i	i	i	i	i	i	i	i
COc1ccccc1CNC(c1ccccc1)c1ccccc1	i	i	i	i	i	x	x	x	x
O=C(NNC(=S)NC(=O)c1sc2ccccc2c1Cl)c1ccc(Cl)cc1	-18*	i	i	i	i	i	i	i	i
Cc1ccc2nc3c(cc(C(=O)NC4CCS(=O)(=O)C4)n3Cc3ccccc3)c(=O)n2c1 (stereo not given)	i	i	i	i	i	x	x	x	x
CCOC(=O)c1c(C)[nH]c2cc(Br)c(O)cc12	-7.4*	i	i	i	i	73%*	i	i	i
c1ccc(-c2ccccc2-c2nc(-c3ccncc3)no2)cc1	-4.7*	i	i	i	i	i	i	i	i
CN(C)c1ccc(/C=C(\NC(=O)c2ccccc2)C(=O)NCCN2CCOCC2)cc1	i	i	i	i	i	x	x	x	x
Nc1ccc2c3c(cccc13)CC2	-7.5*	i	i	i	i	85%*	i	i	i
O=C(CC(=O)c1ccccc1O)c1cccc(F)c1	i	i	i	i	i	x	x	x	x
CN(C)S(=O)(=O)c1cccc(NC(=O)CN2C(=O)C3C4C=CC(C4)C3C2=O)c1 (stereo not given)	-6.8*	i	i	i	i	i	i	i	i
O=C(Cc1ccc(Br)cc1)NCCc1ccc(F)cc1	i	i	i	i	i	x	x	x	x
Cc1ccc(C(=O)N/C(=C\c2ccccc2F)c2nc(=S)[nH][nH]2)cc1	i	i	i	i	i	x	x	x	x
CC1CN(C(=O)CS(=O)(=O)Cc2ccc(Cl)cc2)CC(C)O1 (stereo not given)	-4.8*	i	i	i	i	i	i	i	i
Cc1nc(N)sc1C(=O)OCC(C)C	-8.7*	i	i	i	i	i	i	i	i
COc1ccc(Oc2ccc(-c3ccn[nH]3)cc2)cc1	i	i	i	i	i	x	x	x	x
O=C(NCc1cccs1)c1ccccc1F	-6.2*	i	i	i	i	i	i	i	i
O=C(O)c1ccc(N/N=C/c2cn(Cc3ccc(F)cc3)c3ccccc23)cc1	i	i	i	i	i	x	x	x	x
SMILES	MrgX1 antag	MrgX1 allo act	MrgX1 ag	RGS4 pot	RGS4 inh	MrgX1 antag conf	HEK293 Ca flux	HEK293 Ca counter	HEK293 Ca cntr2
Cc1nc2ncnn2c(N2CCCC(C(=O)Nc3ccccc3Br)C2)c1C (stereo not given)	i	i	i	i	i	x	x	x	x
COc1ccc(-c2noc(N3CCCC(C(=O)Nc4ccc(F)cc4F)C3)n2)cc1 (stereo not given)	-4.6*	i	i	i	i	i	i	i	i
C/C(=N\O)C(C)Oc1ccc(Cl)cc1 (stereo not given)	i	i	i	i	i	x	x	x	x
CC(C)=CCc1c(O)c(CC=C(C)C)c2c(c1O)C(=O)CC(c1ccc(O)cc1)O2 (stereo not given)	i	i	i	i	i	x	x	x	x
Cc1cc(-c2ccccc2)[nH]c(=O)c1S(=O)(=O)c1ccc(Cl)cc1	-9*	i	i	i	i	i	i	i	i
CCc1ccc(N(CC)C(=O)Cc2c(C(=O)O)n(C)c3ccccc23)cc1	-6.6*	i	i	i	i	i	i	i	i
O=C(c1ccc2c(c1)OCO2)N1CCN(S(=O)(=O)c2ccc(Cl)cc2)CC1	-4.5*	i	i	i	i	i	i	i	i
O=C(O)c1cccc(S(=O)(=O)Nc2ccc3c(c2)CCC3)c1	i	i	i	i	i	x	x	x	x
COc1ccc(C2SCC(=O)N2CC23CC4CC(CC(C4)C2)C3)cc1 (stereo not given)	-5.2*	i	i	i	i	i	i	i	i
CCOC(=O)c1sc(N)nc1C(C)(C)C	i	i	i	i	i	x	x	x	x
CC(C)Oc1ccc(C(=O)NC2CCCCC2)cc1	i	i	i	i	i	x	x	x	x
CCCCN(C)CCNC(=O)c1ccc(Cn2c(=S)[nH]c3ccc(Br)cc3c2=O)cc1	i	i	i	i	i	x	x	x	x
CC(=O)N1c2ccc(S(=O)(=O)N3CCCCC3)cc2CC1C(=O)NCc1ccccc1C (stereo not given)	i	i	i	i	i	x	x	x	x
O=[N+]([O-])c1cc(C(F)(F)F)ccc1NCCNC(=S)Nc1ccc(Cl)cc1	-11*	i	i	-7.1*	i	72%*	i	i	i
COc1cc2c(cc1OC)N1C(=O)CC(OCC(=O)O)C3C4CC5(CCN5C(=O)C4=O)C2C31 (stereo not given)	-6*	i	i	i	i	i	i	i	i
Cc1sc(NC(=O)c2cc(-c3ccc(Cl)cc3)nc3ccccc23)c(C(N)=O)c1C	i	i	i	i	i	x	x	x	x
CCOc1cc(/C=C2\N=C(SCC)SC2=O)cc([N+](=O)[O-])c1OC(C)=O	i	i	i	i	i	x	x	x	x

Source: PubChem BioAssay (Johns Hopkins Ion Channel Center)
